Screening results (PubChem BioAssay)
ABHD5 PLIN5 PPI = inhibitors of human ABHD5-perilipin-5 interaction | Q00G26+Q8WTS1 | Split G. princeps luciferase complementation, luminescence, 4 h | inhibition, % at 4 µM | 0.78% of 360,000 active;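 active = inhibition above the mean inhibition across every tested compound plus 3 SD, cut at about 22% in these data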;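 also: 0% = DMSO only wells and the 100% control is not disclosed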
core dimer inh = blocks dimerization of HCV core protein; TR-FRET GST/Flag-core106 dimerization, 1536-well; inhibition, % at 5 µM; 0.33% of 300,000 active; AID 1899;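 active = inhibition above the mean of all tested compounds plus 3 SD, set per screening campaign, cut at about 45% in these data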
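System: GST/Flag-tagged HCV core106 proteins. Incubation: compound-protein-antibody incubation 4 h at 22.5 °C. Technique: HTRF with 340 nm excitation, 617/671 nm emission. Medium: KF-containing HEPES buffer, pH 7.45, DTT, CHAPS, BSA. Read-out: inhibition (%) from 671 over 617 nm ratio. Also added: Eu(K)-anti-GST 90 ng/mL plus XL665-anti-Flag 1 µg/mL.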
NadD block = NadD (S. aureus) enzyme inhibition | purified NadD enzyme, colorimetric absorbance read-out | inhibition, % at 20 µM | 0.78% of 360,000 active; in the data active = inhibition above about 26%
rCAG RNA binder = r(CAG) repeat RNA binding; TO-PRO-1 dye displacement fluorescence; inhibition, % at 3 µM; 1.3% of 370,000 active;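 active = inhibition above the plate cutoff, the mean of all test compounds on that plate plus 3 SD, cut at about 35% in these data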;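 also: 0% = DMSO alone and 100% = 100 µM mitoxantrone as full dye displacement; higher means more dye released from RNA so lower well fluorescence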
* marks the source's active call; other numbers are inactive results; · = no result given. In the library only some 2.6% were active in any assay of this set; here they are far more common.

SMILES	ABHD5 PLIN5 PPI	core dimer inh	NadD block	rCAG RNA binder
COc1ccc2[nH]c(=O)c(CN(C3CCCCC3)C(c3nnnn3Cc3ccco3)C(C)C)cc2c1 (centres undefined)	46*	70*	59*	·
CCOC(=O)C1=CCN(S(=O)(=O)c2ccc(F)cc2)C1c1ccc(Cl)cc1 (centres undefined)	·	·	·	6
CC(=O)CC[C@@H]1CC[C@]2(CCCN(C(=O)c3ccno3)C2)O1	·	·	·	6
N=C1C(c2nc(-c3ccc(Br)cc3)cs2)=C(O)CN1NC(=O)c1ccc([N+](=O)[O-])cc1	13	53*	7	5
Cc1cc(/C=C(/C#N)c2nc3ccccc3[nH]2)c(C)n1-c1cccc([N+](=O)[O-])c1	-3	43	41*	17
CCC(C)Sc1cccc(-c2nc3ccc(Cl)cn3c2NCc2ccccc2)c1 (centres undefined)	-23	-4	31*	·
CN=c1scc(-c2cccs2)n1/N=C/c1ccccc1O	-7	-2	-2	5
COc1ccc(OC)c(S(=O)(=O)NC(=O)C2(C)CCN2C(=O)C2(c3ccc(Cl)cc3)CC2)c1 (centres undefined)	10	·	5	24
C=CCn1c(COc2ccc(Cl)cc2)nnc1SCC(=O)c1ccc(-c2ccccc2)cc1	·	·	·	8
COc1ccc(/C=C2\SC(=S)N(CCCC(=O)NNC(=O)c3ccccc3O)C2=O)cc1	2	8	38*	2
CC(OC(=O)/C=C/c1cccs1)C(=O)Nc1ccc(S(N)(=O)=O)cc1 (centres undefined)	-4	0	-10	10
CCC(=O)OC1(C)C(=O)C=C2C=C(CCCC(=O)OC)OC=C2C1=O (centres undefined)	1	53*	12	19
CC(C)(C)N1C(=O)Cc2c1nc(N)c1c(N)nc(N3CCCCC3CO)c(C#N)c21 (centres undefined)	11	-2	37*	·
CCN1/C(=C/c2ccc3ccccc3[n+]2CCCS(=O)(=O)[O-])C=Cc2cc(C)ccc21	13	·	17	3
COc1ccc(-c2cc(C(=O)OCC(=O)c3cccc([N+](=O)[O-])c3)c3cc(C)ccc3n2)cc1	13	0	15	5
Oc1ccc2ccccc2c1CN1CCN(C/C=C/c2ccccc2)CC1	5	1	-4	-5
Cc1ccccc1-c1cc2nc(C)c(Cl)c(=O)n2[nH]1	-1	-1	3	2
COc1ccc(NC(=S)NC(=O)/C=C/c2cccs2)cc1	-6	10	7	-4
O=C(CCN1C(=O)/C(=C/C=C/c2ccccc2)SC1=S)Nc1nc2ccccc2s1	5	44	42*	10
C[C@@H]1ON(C)[C@H]2C[C@H]3c4cc(-c5ccccc5)ccc4CCN3C[C@@H]12	·	·	·	8
Cc1ccc(NC(=O)CN2C(=O)N/C(=C/c3ccco3)C2=O)cc1	11	53*	18	21
Cc1ccc(-c2nnn(CC(=O)Nc3ccc4nn(-c5ccccc5)nc4c3)n2)o1	4	2	34*	5
CC(=O)Nc1ccc2sn(-c3ccccc3)c(=O)c2c1	85*	·	19	4
CC(C)n1ncc2c(C(=O)N3CCN(S(=O)(=O)c4cccc(F)c4)CC3)cc(C3CC3)nc21	1	·	-3	1
O=C(NN1C(=O)/C(=C/C=C/c2ccccc2)SC1=S)c1ccncc1	-2	49*	34*	29
SMILES	ABHD5 PLIN5 PPI	core dimer inh	NadD block	rCAG RNA binder
CN1CC=C(c2ccc(C(F)(F)F)cc2)N(c2ccccc2)C1=O	·	·	·	4
N#Cc1ccsc1NC(=O)COc1ccc(-c2nnco2)cc1	4	96*	16	15
CCCCNC(=O)C1(C(=O)c2ccc(OC)cc2)CC(C(=O)OCC)=NO1 (centres undefined)	·	·	·	1
CCCS(=O)(=O)c1c(S(=O)(=O)CCC)c2ccc(C(N)=O)cn2c1C(=O)c1ccc(F)cc1	-6	-1	6	-1
COC(=O)[C@]12C[C@H](CC(=O)NCc3ccccc3)C(=O)N(CCc3ccc(OC)c(OC)c3)C1=C[C@H](C(C)C)O[C@@H]2C1CC1	·	·	·	3
COc1cccc(/C=C2/SC(=S)N(CC(=O)Nc3nnc(C)s3)C2=O)c1	-9	·	39*	8
O=C(NCC(=O)N1CCN(Cc2ccccc2)CC1)c1ccccc1Cl	-2	·	7	1
COc1ccc(-n2c(C)cc(-c3csc(NC(=O)c4ccc(S(=O)(=O)N(C)C)cc4)n3)c2C)cc1	0	53*	34*	14
CCCC1=NN2C(=N)/C(=C\c3cc(C)n(-c4cccc(C)c4)c3C)C(=O)N=C2S1	-2	2	53*	5
O=C(N=Nc1c(O)[nH]c2ccc(Br)cc12)c1cc(-c2cccc3ccccc23)n[nH]1	-6	5	39*	22
CCCCc1c(-c2ccccc2OC)ncn1Cc1cccc(F)c1	·	·	·	0
Cc1ccc(C(=O)CSc2cc(C)[nH]c(=O)n2)cc1	-18	64*	15	15
C[C@H]1C(c2ccccc2F)O[C@]2(C[C@H](O)c3c(ccc4ccccc34)O2)C[C@@H]1O (some centres undefined)	·	·	·	4
